# Experimental data reported in the EternaBench riboswitch data.
# Tested on: MS2 coat protein
# Test: apparent Kd, MS2 coat protein; higher = weaker binding; RNA-MaP array; FMN 200 µM where present
# Procedure, shortened: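 Designs were transcribed by stalled E. coli RNA polymerase on Illumina sequencing-chip clusters. They were titrated with SNAP-549-labelled MS2 coat protein from 0.7 or 1.5 nM, doubling to 3 µM, in 100 mM Tris-HCl pH 7.5, 80 mM KCl, 4 mM MgCl2, BSA, DTT, yeast tRNA and Tween-20, without and then with constant ligand. The apparent Kd is the median of filtered per-cluster fits after normalisation of green signal to red-channel RNA signal and control-cluster median Fmax.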
# [1] = designed as: ON switch for flavin mononucleotide, no ligand
# [2] = ligand present: flavin mononucleotide, designed as: ON switch for flavin mononucleotide
# [3] = designed as: OFF switch for flavin mononucleotide, no ligand
# [4] = ligand present: flavin mononucleotide, designed as: OFF switch for flavin mononucleotide
Sequence,apparent Kd [1],apparent Kd [2],apparent Kd [3],apparent Kd [4]
AGCGUGGUCCACUUGGACGCCUACGAGGAUAUCCUGUCACAUGAGGAUCACCCAUGUAGGCACACGGAGAAGGCGUAGACUUAA,25.8 nM,6.8 nM,–,–
AGCUAAAACGAAGGAUAUACAAACAUGAGGAUCACCCAUGUAUACAUGAUUUAUUGUGAUCACAUGUAGAAGGUCGUACUAACA,958 nM,225 nM,–,–
AGCUACGUUUCGUAGCAGCUAGGUGAGGAUAUUCAAUUUUUCACAUGAGGAUCACCCAUGUAUGUGAAGAAGGCGCCUAGAAAU,11.1 nM,4.98 nM,–,–
AGCUAGUCAGGAUAUACAAACAUGUCAAAAGACGUGAAGGGACAUGAGGAUCACCCAUGUAGAAGGGACUAGCA,–,–,66.2 nM,379 nM
AGCUAGUCAGGAUAUACAUGAGGAUCACCCAUGUAAACUUUUAGUUUAAUUUGAAUGUGUAGAAGGGACAUAAA,–,–,21.7 nM,24.1 nM
AGCUAGUCAGGAUAUACGAACAUGUCAAAAGACGUGAAGGGACAUGAGGAUCACCCAUGUAGAAGGGACUAGCA,–,–,40 nM,170 nM
AGCUCAAAAGUGAGGAUAUCUAGGGUCAAAUGACCGGAGAAGGCACAUGAGGAUCACCCAUGUAACGCCAUGGA,–,–,12.9 nM,31.6 nM
AGCUCGCGAAGAGGAUAUACAGCGGCGACCUAUCAUGACGAGCGGGUUACAUGAGGAUCACCCAUGUAGAAGGCUUCCCGACUC,–,–,26.6 nM,73.9 nM
AGCUGACAAGGAUAUACUCGGGAUGCUAGUCGCGCAGAAGCACAUGAGGAUCACCCAUGUAGAAGGUGUCAGAA,–,–,158 nM,83.2 nM
AGCUGUGGCCGAGGAUAUCUAAUAAUCCCAACCGAAAUAUAAUCGGACAUGAGGAUCACCCAUGUAGAGAAGGCGGUCUCAGCA,–,–,143 nM,307 nM
AGCUGUGGCCGAGGAUAUCUAUUAAUCCAAACCGAAAUAUAAUCGGACAUGAGGAUCACCCAUGUAGAGAAGGCGGUCUCAGCA,–,–,72 nM,77.2 nM
AGGAAGUCAGGAUAUGCUGCUCGUCACUUGCGUGAUGAGUAGCAGAAGGGACAUGAGGAUCACCCAUGUAAAAA,–,–,52.6 nM,57.9 nM
AGGAAGUGAGGAUAUGCAGCAGCUAGUGGACGCUAGCGCAUGUAGAAGGCACAUGAGGAUCACCCAUGUUUAAA,–,–,32.1 nM,36.2 nM
AGGAAGUGAGGAUAUGCAGUCGCUAGUAGACGCUAGCACUUGUAGAAGGCACAUGAGGAUCACCCAUGUUUAAA,–,–,31.3 nM,36.3 nM
AGGAAGUGAGGAUAUGCAGUGGCUAGUAGACGCUAGCACUUGUAGAAGGCACAUGAGGAUCACCCAUGUUUAAA,–,–,31.9 nM,36.9 nM
AGGAGUAAAGGGAAUAACAUGAGGAUCACCCAUGUAUGGGAGAGAAGGCAUAUCGGAGGACGAUAUGAGGAUAUUUAAACUCUA,62.6 nM,18.7 nM,–,–
AGGAUAGGAAACUUUGUCCAUUGUACAGAAGGCCAACAUGAGGAUCACCCAUGUAAGAAAAGGAUGGAGGAUAUGUAUAGGGCC,25.8 nM,12.3 nM,–,–
AGGAUCCUAUCAAGACAAAUGUACAUGAGGAUCACCCAUGUGCAGGAUAUAGCUAGUUACGGUGGUUAGAAGGGCACGCCAAAA,–,–,8.98 nM,13.3 nM
AGGCUAUUAGGAUAUACAUGAGGAUCACCCAUGUCGAUCUACAGGCUACGGCACGGCAGUAGAAGGAAUGGCCG,–,–,15.7 nM,16.7 nM
AGGGAUAAAGGAUAUACAUGAGGAUCACCCAUGUUGAGGAAAGUGAGAGGUGGCGAUAGUAGAAGGUUAGGUGG,–,–,92.6 nM,70.1 nM
AGGGUGGGCUCAGGAUAUCAGGAAGAGAUGUGGACAUGAGGAUCACCCAUGUACCAGUGUUGUUAUGAGAAGGGAGAUACUGUA,52.3 nM,28.8 nM,–,–

Sequence,apparent Kd [1],apparent Kd [2],apparent Kd [3],apparent Kd [4]
AGGUGACAUGAGGAUCACCCAUGUCAGGAUAUAUACACCGCCGGCGUGAAGCCGACGGAUAGAAGGGACAAAAU,–,–,16.6 nM,21.6 nM
AGGUUGUGAGGAUAUUAGUUUUAUGAUUGGAGGAGUUUGGCUGAGAAGGCACAUGAGGAUCACCCAUGUAGAUC,–,–,61.9 nM,124 nM
AGUAAAGGCCUGAGGUGUCCGAACAUGAGGAUCACCCAUGUAGAGGAUAUAGGUGGAAGUGACUCCUAGAAGGCUACGUGUCAU,–,–,6.18 nM,8.18 nM
AGUAAGAUGCAGAAGGUGUCAGCGAGAGCUGCACAUGAGGAUCACCCAUGUUGUCGGUGACGACGCAAGGAUAUGCAUCUUACA,89.2 nM,15.8 nM,–,–
AGUAAGAUGCAGAAGGUGUCAGCUAGAGCUACGACAUGAGGAUCACCCAUGUACUAGAAACAGUACAAGGAUAUGCAUCUUACA,80.2 nM,8.27 nM,–,–
AGUACCAUGUAGAAGGCAUAUCUCAAAGAGAUAUGAGGAUAUACAUGAGGAUCACCCAUGUAAAUGUACUCCAGGAAACUGGAA,–,–,28.3 nM,136 nM
AGUACUCAAAGAGUACGCAUACGCACAUGAGGAUCACCCAUGUAGGAUAUGCUACUCAAAGAGUAGUAGAAGGACAUAUACCUC,–,–,4.31 nM,4.46 nM
AGUAGAUCAGGAUAUACAUAAAUGAUAAUUAUGUAACUUCAACAUGAGGAUCACCCAUGUAGAAGGGAUCUACA,–,–,16.3 nM,15 nM
AGUAGAUCAGGAUAUACGUGAAAGGUCAAAGUGUCCCUUCUACAUGAGGAUCACCCAUGUAGAAGGGAUCUACA,–,–,12.8 nM,12.5 nM
AGUCAGAGCAGAGGAUAUAUACAUGAGGAUCACCCAUGUGACUGCCUAUGCUCGAAAGAGUAUGUAUAGAAGGCUGCUCUGACA,–,–,611 nM,276 nM
AGUCGGAGCAGAGGAUAUACAUGAGGAUCACCCAUGUAAAUGAAUGAAGCCUGGAAACAGGCAAUGUAGAAGGCUGCUCCGACA,–,–,17.6 nM,54.2 nM
AGUCGGAGCAGAGGAUAUUACAUGAGGAUCACCCAUGUAUGAACCAAUAGCUGGAAACAGCAAUGUAAGAAGGCUGCUCCGACA,–,–,37.6 nM,426 nM
AGUCGGCGAGGAUAUACAUGAGGAUCACCCAUGUGAGAUAGUGCACGCGUACGUGUACGUAGAAGGCGCUGACA,–,–,12.1 nM,23.2 nM
AGUGCGUAUGUGAGGAUAUGCUGGUCCUUGGAUCGGCAGAAGGCACAUGAGGAUCACCCAUGUGGUGUCGUACU,–,–,381 nM,20 nM
AGUGCGUAUGUGAGGAUAUGCUGGUCCUUGGCUCGGCAGAAGGCACAUGAGGAUCACCCAUGUGGUGUCGUACU,–,–,239 nM,47.1 nM
AGUGGUGAGCAAGGAUAUCGCCACUGCGUGACCUCACAACGGAUACAUGAGGAUCACCCAUGUGGCGAGAAGGUGCGGGAACGG,–,–,28.1 nM,36.9 nM
AGUGGUUACACAGGAUAUCCUCGUUAUUAACUAGGAGAAGGGUGGACACCACACAUGAGGAUCACCCAUGUACCACGAUAAAGA,209 nM,42.4 nM,–,–
AGUGUCAUCGAGAAGGCCUCAACAUGAGGAUCACCCAUGUUGCAAAAUGGGAGGAUAUCAAAACUACAGCUACGUUUCGUAGCA,69.1 nM,9.44 nM,–,–
AGUGUCAUCGAGAAGGCCUCAUGAACAUGAGGAUCACCCAUGUAAGAUGGGAGGAUAUCGAUGAUACAGCUACGUUUCGUAGCA,51.1 nM,31.9 nM,–,–
AGUGUCAUCGAGAAGGCCUUAACAUGAGGAUCACCCAUGUUAUAACAUGGGAGGAUAUCGAUGAUACAGCUACGUUUCGUAGCA,286 nM,18.2 nM,–,–
AGUUAAUAUCGAGGAUAUAAGUCUAAGACAUGAGGAUCACCCAUGUAUGUCUUAGAAGGCGAUAUUAACAGCAUGUUACAUGCA,53.2 nM,9.67 nM,–,–
